Results taken from ChEMBL document CHEMBL5532690, “Antitubercular activity of 2-mercaptobenzothiazole derivatives targeting Mycobacterium tuberculosis type II NADH dehydrogenase” (RSC Med Chem, 2024).
≈ marks a conversion by molar mass, not a printed value.

How the values were obtained:
[1] = tested on: Mycobacterium tuberculosis variant bovis; test: Antitubercular activity against Mycobacterium bovis BCG measured after 10 days by liquid broth microdilution assay; assay type: functional; details: 240 h, time 10 day
Outline: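 Broth microdilution in 7H9 with 0.2% glycerol, 0.05% Tween 80 and 10% ADS. Mid-log cultures (OD600 0.4–0.6) were diluted to OD600 0.005 (1.0 × 10^6 CFU ml−1) and added to two-fold serial compound dilutions. Plates were incubated at 37 °C for 10 days and read visually. MIC was the lowest concentration with no turbidity.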

[2] = tested on: Mycobacterium tuberculosis variant bovis; test: Antitubercular activity against Mycobacterium bovis BCG assessed as inhibition of intracellular ATP synthesis incubated for 24 hrs by BacTiter-Glo microbial cell viability assay; assay type: functional, organism-based
Outline: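 Mid-log cultures were adjusted to OD600 0.05 and exposed to compounds at 37 °C for 24 h. BacTiter-Glo reagent was then added for 12 min and luminescence was read. H37Ra and BCG were grown in 7H9 with glycerol, Tween 80 and ADS. mc2 6230 was grown with tyloxapol plus methionine, leucine, arginine and pantothenate. Values are the mean of triplicates.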

SMILES | MIC90 [1] | IC50 [2]
NNC(=O)c1ccncc1 [ISONIAZID] | 0.06 µg/mL (≈ 0.438 µM) | –
O=C(CSc1nc2ccccc2s1)NC1CCCCC1 | 64 µg/mL (≈ 209 µM) | 33.2 µg/mL (≈ 108 µM)
O=C(CSc1nc2c(Br)cc(OC(F)(F)F)cc2s1)NC1CCCCC1 | 128 µg/mL (≈ 273 µM) | 40.8 µg/mL (≈ 86.9 µM)
CO[C@H]1/C=C/O[C@@]2(C)Oc3c(C)c(O)c4c(O)c(c(/C=N/N5CCN(C)CC5)c(O)c4c3C2=O)NC(=O)/C(C)=C\C=C\[C@H](C)[C@H](O)[C@@H](C)[C@@H](O)[C@@H](C)[C@H](OC(C)=O)[C@@H]1C [RIFAMPIN] | 0.03 µg/mL (≈ 0.0365 µM) | –
CC(C)c1ccc2nc(SCC(=O)NC3CCCCC3)sc2c1 | 4 µg/mL (≈ 11.5 µM) | 9.89 µg/mL (≈ 28.4 µM)
O=C(CSc1nc2c(Br)cc(F)cc2s1)NC1CCCCC1 | 4 µg/mL (≈ 9.92 µM) | 13.5 µg/mL (≈ 33.5 µM)
O=C(CSc1nc2ccc(F)cc2s1)NC1CCCCC1 | 8 µg/mL (≈ 24.7 µM) | 19.7 µg/mL (≈ 60.6 µM)
O=C(CSc1nc2ccc([N+](=O)[O-])cc2s1)NC1CCCCC1 | 32 µg/mL (≈ 91.1 µM) | 34.4 µg/mL (≈ 98 µM)
O=C(CSc1nc2ccc(Cl)cc2s1)NC1CCCCC1 | 64 µg/mL (≈ 188 µM) | 32.9 µg/mL (≈ 96.4 µM)
C=C(C)[C@H]1Cc2c(ccc3c2O[C@@H]2COc4cc(OC)c(OC)cc4[C@@H]2C3=O)O1 [ROTENONE] | > 64 µg/mL | –
O=C(CSc1nc2c(Br)cc(C(F)(F)F)cc2s1)NC1CCCCC1 | 64 µg/mL (≈ 141 µM) | 39.8 µg/mL (≈ 87.9 µM)
CC(C)/N=c1\cc2n(-c3ccc(Cl)cc3)c3ccccc3nc-2cc1Nc1ccc(Cl)cc1 [CLOFAZIMINE] | 0.25 µg/mL (≈ 0.528 µM) | –
O=C(CSc1nc2ccc(OC(F)(F)F)cc2s1)NC1CCCCC1 | 128 µg/mL (≈ 328 µM) | 30.4 µg/mL (≈ 77.9 µM)
O=C(CSc1nc2ccc(Br)cc2s1)NC1CCCCC1 | 128 µg/mL (≈ 332 µM) | 31.8 µg/mL (≈ 82.4 µM)
O=C(CSc1nc2ccc(C(F)(F)F)cc2s1)NC1CCCCC1 | 128 µg/mL (≈ 342 µM) | 19.7 µg/mL (≈ 52.6 µM)
O=C(CSc1nc2ccccc2c(=O)[nH]1)NC1CCCCC1 | 1 µg/mL (≈ 3.15 µM) | 4.99 µg/mL (≈ 15.7 µM)
Cc1cc(C)c2nc(SCC(=O)NC3CCCCC3)sc2c1 | 4 µg/mL (≈ 12 µM) | 13.4 µg/mL (≈ 40.2 µM)
O=C(CSc1nc2c(ccc3ccccc32)s1)NC1CCCCC1 | 64 µg/mL (≈ 180 µM) | 38 µg/mL (≈ 106 µM)
Cc1ccc2nc(SCC(=O)NC3CCCCC3)sc2c1 | 16 µg/mL (≈ 49.9 µM) | 14.4 µg/mL (≈ 44.9 µM)
